Test results as given in ChEMBL document CHEMBL3774321, “Systematic diversification of benzylidene heterocycles yields novel inhibitor scaffolds selective for Dyrk1A, Clk1 and CK2” (Eur J Med Chem, 2016).
The source made the active and inactive calls. The rule behind the calls is not given here.

Legend:
[1] = molecular target: T1, Serine/threonine-protein kinase haspin (Homo sapiens) (UniProt Q8TF76); assay: Inhibition of Haspin (unknown origin) at 1 uM relative to control
T1 sequence (whole entry): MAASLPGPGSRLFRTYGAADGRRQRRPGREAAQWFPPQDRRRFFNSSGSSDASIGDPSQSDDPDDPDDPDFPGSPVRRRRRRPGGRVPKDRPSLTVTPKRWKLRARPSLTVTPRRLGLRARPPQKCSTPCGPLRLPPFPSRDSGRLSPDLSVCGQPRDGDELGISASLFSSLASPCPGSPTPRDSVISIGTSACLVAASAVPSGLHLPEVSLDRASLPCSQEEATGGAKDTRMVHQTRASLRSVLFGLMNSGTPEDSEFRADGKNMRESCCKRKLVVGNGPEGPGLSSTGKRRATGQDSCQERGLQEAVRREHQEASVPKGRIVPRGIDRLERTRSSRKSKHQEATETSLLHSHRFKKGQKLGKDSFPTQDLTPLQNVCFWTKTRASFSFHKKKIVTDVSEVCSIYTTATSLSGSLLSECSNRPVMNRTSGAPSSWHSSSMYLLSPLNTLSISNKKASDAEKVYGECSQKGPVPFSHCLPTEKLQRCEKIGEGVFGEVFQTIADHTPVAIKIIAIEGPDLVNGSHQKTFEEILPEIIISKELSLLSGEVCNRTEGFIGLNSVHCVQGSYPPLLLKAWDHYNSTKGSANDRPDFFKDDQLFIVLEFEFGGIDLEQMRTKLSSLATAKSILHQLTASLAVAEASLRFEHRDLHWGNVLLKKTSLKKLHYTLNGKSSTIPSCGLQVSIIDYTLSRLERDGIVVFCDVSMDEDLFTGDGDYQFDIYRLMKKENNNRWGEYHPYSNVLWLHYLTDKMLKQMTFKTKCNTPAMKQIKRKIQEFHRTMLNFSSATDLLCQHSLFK
In short: (§1)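 Single-point screen at 1 μM compound. Percent inhibition is the mean of two separate measurements, each run in duplicate.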

[2] = molecular target: T2, Phosphatidylinositol 4,5-bisphosphate 3-kinase catalytic subunit gamma isoform (Homo sapiens, UniProt P48736); assay: Inhibition of PI3K p110gamma (unknown origin) at 1 uM relative to control; in short: as §1
[3] = molecular target: T3, Phosphatidylinositol 4,5-bisphosphate 3-kinase catalytic subunit delta isoform (Homo sapiens) (UniProt O00329); conditions: 1 uM
T3 sequence (whole entry): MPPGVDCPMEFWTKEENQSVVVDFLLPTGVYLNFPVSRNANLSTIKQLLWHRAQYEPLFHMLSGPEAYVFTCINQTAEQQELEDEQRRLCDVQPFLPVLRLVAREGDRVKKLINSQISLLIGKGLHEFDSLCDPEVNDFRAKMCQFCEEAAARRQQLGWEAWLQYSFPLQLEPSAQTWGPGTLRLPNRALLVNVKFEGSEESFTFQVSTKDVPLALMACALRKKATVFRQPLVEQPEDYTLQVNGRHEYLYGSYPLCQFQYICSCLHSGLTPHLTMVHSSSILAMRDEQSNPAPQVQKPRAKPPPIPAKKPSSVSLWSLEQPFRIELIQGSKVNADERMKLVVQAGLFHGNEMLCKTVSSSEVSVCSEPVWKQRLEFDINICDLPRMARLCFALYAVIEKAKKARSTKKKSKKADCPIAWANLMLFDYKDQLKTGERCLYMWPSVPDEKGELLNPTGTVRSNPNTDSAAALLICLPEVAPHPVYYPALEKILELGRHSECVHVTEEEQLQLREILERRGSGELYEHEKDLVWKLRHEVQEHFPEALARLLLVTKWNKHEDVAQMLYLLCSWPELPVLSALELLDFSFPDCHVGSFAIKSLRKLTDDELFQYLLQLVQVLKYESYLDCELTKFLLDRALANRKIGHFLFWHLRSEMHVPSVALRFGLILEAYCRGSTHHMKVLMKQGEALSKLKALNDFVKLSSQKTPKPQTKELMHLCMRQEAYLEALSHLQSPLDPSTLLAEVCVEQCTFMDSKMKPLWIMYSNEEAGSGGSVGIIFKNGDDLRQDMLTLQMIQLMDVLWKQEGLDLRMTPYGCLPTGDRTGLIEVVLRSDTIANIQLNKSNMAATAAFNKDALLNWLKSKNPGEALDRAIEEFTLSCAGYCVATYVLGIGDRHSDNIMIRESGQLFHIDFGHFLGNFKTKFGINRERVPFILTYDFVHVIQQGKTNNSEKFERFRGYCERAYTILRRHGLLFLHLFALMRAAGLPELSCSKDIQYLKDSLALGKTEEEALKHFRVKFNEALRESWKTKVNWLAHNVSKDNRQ

[4] = molecular target: Dual specificity tyrosine-phosphorylation-regulated kinase 3 (Homo sapiens) (UniProt O43781); assay: Inhibition of full length recombinant human GST-tagged DYRK3 expressed in baculovirus expression system at 1 uM by lantha screen kinase binding assay relative to control
[5] = molecular target: Serine/threonine-protein kinase haspin (Homo sapiens, UniProt Q8TF76); assay: Inhibition of Haspin (unknown origin)
In short: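 Calculated from means of duplicates differing by less than 7%.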

[6] = Growth inhibition of human U87MG cells after 4 days by MTT assay; type: functional, cell-based, U-87MG ATCC; conditions: U-87 MG, 96 h
[7] = molecular target: Casein kinase I isoform gamma-3 (Homo sapiens) (UniProt Q9Y6M4); assay: Inhibition of full length recombinant human GST-tagged CSNK1G3 expressed in baculovirus expression system at 1 uM by lantha screen kinase binding assay relative to control
[8] = molecular target: Dual specificity protein kinase CLK4 (Homo sapiens, UniProt Q9HAZ1); assay: Inhibition of full length recombinant human GST-tagged CLK4 expressed in baculovirus expression system by lantha screen kinase binding assay
In short: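 LanthaScreen binding format: test compound competes with an Alexa Fluor-conjugated tracer for the ATP site. IC50 derived from this displacement, not from peptide phosphorylation.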

[9] = molecular target: Phosphatidylinositol 4-phosphate 3-kinase C2 domain-containing subunit beta (Homo sapiens) (UniProt O00750); assay: Inhibition of PI3K-C2beta (unknown origin) at 1 uM relative to control; in short: as §1
[10] = molecular target: T4, Phosphatidylinositol 4,5-bisphosphate 3-kinase catalytic subunit alpha isoform (Homo sapiens, UniProt P42336); assay: Inhibition of PI3K p110alpha (unknown origin) at 1 uM relative to control; in short: as §1
[11] = molecular target: Phosphatidylinositol 4-phosphate 3-kinase C2 domain-containing subunit beta (Homo sapiens) (UniProt O00750); assay: Inhibition of PI3K-C2beta (unknown origin) at 5 uM relative to control
[12] = molecular target: T3, Phosphatidylinositol 4,5-bisphosphate 3-kinase catalytic subunit delta isoform (Homo sapiens); assay: Inhibition of PI3K p110delta (unknown origin) at 5 uM relative to control
[13] = molecular target: T4, Phosphatidylinositol 4,5-bisphosphate 3-kinase catalytic subunit alpha isoform; assay: Inhibition of PI3K p110alpha (unknown origin) at 5 uM relative to control
[14] = molecular target: T2, Phosphatidylinositol 4,5-bisphosphate 3-kinase catalytic subunit gamma isoform; assay: Inhibition of PI3K p110gamma (unknown origin) at 5 uM relative to control
[15] = molecular target: Myosin light chain kinase 2, skeletal/cardiac muscle (Homo sapiens, UniProt Q9H1R3); assay: Inhibition of full length recombinant human N-terminal GST-tagged skeletal MYLK2 expressed in baculovirus expression system at 5 uM by lantha screen kinase binding assay relative to control
In short: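 Binding-displacement format: the compound competes with an Alexa Fluor-conjugated tracer for binding to the kinase ATP site, rather than a peptide phosphorylation read-out.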

T4 sequence (P42336 whole entry, the tested form may be a part, canonical isoform): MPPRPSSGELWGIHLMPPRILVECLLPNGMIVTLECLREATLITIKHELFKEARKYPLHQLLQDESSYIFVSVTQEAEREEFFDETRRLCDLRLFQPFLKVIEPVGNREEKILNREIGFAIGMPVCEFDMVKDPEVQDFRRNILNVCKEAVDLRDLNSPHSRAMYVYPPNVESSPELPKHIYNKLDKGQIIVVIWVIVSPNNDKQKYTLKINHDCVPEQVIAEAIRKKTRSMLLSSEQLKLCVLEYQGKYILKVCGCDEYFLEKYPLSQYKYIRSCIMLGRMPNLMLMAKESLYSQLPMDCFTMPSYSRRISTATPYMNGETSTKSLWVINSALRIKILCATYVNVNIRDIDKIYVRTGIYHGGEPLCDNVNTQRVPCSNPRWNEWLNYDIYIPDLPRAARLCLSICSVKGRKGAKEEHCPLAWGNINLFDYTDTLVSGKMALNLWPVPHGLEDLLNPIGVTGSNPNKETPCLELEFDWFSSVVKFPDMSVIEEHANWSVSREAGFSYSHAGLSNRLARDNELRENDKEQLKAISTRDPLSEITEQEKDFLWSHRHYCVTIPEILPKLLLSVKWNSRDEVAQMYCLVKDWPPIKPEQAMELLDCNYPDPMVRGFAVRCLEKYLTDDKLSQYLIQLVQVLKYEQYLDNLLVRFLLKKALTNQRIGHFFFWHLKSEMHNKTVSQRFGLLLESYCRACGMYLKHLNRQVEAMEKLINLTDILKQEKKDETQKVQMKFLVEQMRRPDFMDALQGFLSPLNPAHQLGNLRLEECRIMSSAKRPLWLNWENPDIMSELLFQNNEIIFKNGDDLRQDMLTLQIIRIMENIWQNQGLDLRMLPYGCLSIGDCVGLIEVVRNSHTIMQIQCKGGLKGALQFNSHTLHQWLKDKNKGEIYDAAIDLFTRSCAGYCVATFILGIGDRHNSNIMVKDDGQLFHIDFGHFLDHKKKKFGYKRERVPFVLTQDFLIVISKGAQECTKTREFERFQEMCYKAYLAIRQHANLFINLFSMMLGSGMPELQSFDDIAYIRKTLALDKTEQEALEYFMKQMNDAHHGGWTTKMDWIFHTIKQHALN
Sequence of Phosphatidylinositol 4-phosphate 3-kinase C2 domain-containing subunit beta (Homo sapiens) (O00750 whole entry, the tested form may be a part, canonical isoform): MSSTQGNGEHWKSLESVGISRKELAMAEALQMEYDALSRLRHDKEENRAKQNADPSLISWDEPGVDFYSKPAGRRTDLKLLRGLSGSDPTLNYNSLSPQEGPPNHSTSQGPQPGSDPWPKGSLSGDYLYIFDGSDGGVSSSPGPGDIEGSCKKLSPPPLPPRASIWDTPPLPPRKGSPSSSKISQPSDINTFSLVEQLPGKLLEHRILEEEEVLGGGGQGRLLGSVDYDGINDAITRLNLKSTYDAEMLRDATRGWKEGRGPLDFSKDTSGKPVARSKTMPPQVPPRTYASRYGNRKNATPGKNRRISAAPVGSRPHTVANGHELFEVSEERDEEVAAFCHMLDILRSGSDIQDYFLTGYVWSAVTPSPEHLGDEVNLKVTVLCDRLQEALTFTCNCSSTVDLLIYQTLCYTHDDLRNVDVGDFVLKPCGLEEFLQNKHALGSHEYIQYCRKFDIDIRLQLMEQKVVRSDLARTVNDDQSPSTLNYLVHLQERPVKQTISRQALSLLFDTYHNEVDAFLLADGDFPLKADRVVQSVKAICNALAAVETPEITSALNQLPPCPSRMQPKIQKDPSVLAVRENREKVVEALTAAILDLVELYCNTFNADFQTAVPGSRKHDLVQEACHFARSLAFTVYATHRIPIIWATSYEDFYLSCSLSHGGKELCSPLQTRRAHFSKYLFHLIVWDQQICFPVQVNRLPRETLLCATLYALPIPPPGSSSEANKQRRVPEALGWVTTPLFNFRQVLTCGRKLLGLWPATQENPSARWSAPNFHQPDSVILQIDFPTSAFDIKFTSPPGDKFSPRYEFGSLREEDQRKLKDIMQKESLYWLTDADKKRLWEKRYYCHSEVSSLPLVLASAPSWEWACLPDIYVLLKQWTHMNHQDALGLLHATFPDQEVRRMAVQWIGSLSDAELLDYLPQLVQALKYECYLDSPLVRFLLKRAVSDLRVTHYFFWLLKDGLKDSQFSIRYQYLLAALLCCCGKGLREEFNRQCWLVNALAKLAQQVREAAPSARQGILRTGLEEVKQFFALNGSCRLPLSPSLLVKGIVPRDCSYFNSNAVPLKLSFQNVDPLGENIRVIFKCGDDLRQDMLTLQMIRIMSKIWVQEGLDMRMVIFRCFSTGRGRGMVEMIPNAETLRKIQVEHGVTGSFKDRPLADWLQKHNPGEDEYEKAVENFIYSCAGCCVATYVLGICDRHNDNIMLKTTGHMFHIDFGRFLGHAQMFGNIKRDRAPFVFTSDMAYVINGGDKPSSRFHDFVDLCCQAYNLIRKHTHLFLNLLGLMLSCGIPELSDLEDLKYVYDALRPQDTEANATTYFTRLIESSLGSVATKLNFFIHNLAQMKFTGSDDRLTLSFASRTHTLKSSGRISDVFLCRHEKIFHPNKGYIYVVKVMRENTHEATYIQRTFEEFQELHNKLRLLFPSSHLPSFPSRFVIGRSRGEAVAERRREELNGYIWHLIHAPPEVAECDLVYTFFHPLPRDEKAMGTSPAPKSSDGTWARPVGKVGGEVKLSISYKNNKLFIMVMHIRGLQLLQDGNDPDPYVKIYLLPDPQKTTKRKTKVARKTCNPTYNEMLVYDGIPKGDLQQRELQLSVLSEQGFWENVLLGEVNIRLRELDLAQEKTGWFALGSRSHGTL
T2 sequence (P48736 whole entry, looked up, canonical isoform): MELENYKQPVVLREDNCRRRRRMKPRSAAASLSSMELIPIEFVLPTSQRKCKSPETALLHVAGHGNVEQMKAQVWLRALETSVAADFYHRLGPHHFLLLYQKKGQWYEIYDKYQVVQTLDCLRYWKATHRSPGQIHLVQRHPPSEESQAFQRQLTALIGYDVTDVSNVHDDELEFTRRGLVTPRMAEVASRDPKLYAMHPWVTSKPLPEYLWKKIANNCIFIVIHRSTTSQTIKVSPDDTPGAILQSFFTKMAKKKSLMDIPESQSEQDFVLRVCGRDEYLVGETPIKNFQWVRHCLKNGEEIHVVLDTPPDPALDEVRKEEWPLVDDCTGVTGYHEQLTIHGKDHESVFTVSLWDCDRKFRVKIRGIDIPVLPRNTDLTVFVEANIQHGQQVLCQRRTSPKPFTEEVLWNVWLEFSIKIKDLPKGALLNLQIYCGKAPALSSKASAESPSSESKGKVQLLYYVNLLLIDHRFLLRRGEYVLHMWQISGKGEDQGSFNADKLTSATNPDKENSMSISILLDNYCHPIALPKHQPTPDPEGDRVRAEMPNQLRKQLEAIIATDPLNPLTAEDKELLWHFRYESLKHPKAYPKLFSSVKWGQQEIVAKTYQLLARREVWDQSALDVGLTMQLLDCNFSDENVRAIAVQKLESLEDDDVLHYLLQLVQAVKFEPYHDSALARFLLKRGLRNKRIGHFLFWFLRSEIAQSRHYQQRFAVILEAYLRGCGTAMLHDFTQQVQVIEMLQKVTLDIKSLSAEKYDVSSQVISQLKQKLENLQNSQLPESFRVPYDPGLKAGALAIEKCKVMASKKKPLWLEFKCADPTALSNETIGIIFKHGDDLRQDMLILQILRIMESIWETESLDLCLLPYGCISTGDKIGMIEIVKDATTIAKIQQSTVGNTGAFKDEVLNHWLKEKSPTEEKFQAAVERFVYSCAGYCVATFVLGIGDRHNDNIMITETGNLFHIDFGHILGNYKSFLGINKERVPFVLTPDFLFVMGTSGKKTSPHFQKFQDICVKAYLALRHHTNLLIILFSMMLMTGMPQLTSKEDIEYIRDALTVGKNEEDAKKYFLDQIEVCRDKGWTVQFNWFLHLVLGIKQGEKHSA
Sequence of Dual specificity protein kinase CLK4 (Q9HAZ1 whole entry): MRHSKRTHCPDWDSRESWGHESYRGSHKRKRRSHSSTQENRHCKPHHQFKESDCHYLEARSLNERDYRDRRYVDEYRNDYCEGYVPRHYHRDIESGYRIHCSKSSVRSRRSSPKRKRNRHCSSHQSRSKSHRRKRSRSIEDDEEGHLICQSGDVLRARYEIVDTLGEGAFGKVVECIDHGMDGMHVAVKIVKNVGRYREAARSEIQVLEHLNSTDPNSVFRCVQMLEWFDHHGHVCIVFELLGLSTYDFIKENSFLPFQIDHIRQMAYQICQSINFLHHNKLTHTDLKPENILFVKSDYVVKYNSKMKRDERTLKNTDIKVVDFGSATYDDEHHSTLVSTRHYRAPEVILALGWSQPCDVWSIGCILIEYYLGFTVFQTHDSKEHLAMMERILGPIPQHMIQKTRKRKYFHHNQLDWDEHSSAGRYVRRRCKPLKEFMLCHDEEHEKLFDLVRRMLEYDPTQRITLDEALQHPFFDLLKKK
Sequence of Dual specificity tyrosine-phosphorylation-regulated kinase 3 (Homo sapiens) (O43781 whole entry): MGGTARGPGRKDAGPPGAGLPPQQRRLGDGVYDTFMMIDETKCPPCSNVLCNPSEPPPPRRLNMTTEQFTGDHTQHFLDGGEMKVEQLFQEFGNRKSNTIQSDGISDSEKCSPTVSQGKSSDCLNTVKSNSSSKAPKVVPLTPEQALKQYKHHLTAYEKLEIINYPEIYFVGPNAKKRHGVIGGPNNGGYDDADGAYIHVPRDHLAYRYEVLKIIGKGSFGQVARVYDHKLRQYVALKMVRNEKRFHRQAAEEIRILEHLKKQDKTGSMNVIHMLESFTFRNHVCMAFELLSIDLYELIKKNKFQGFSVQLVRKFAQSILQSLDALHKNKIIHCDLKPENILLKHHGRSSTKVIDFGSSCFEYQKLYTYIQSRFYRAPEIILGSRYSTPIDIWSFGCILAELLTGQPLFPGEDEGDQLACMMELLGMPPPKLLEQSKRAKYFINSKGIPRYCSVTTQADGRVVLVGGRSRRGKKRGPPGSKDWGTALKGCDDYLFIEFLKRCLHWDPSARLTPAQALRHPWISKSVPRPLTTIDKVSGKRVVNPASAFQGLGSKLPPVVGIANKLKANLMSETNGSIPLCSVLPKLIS

Work on `O=C1NC(=S)S/C1=C\c1ccc2ncccc2c1` yielded an inhibition [1] of 93%, an inhibition [2] of 97% and an inhibition [3] of 97%. The inhibition [4] was 84%, the IC50 [5] was 259 nM and the IC50 [6] was 200 nM. It also gave an inhibition [7] of 17%, an IC50 [8] of 17.8 nM and an inhibition [9] of 62%. The inhibition [10] was 100%.
Work on `O=C1OCC/C1=C\c1ccc2ncsc2c1` yielded an inhibition [11] of 13%, an inhibition [12] of 77% and an inhibition [13] of 90%. The inhibition [14] was 79%.
For `O=C1NC(=S)S/C1=C\c1ccc2ncsc2c1`, the inhibition [1] was 93%, the inhibition [15] was “inactive” and the inhibition [2] was 97%. The inhibition [3] was 90%, the IC50 [5] was 255 nM and the IC50 [6] was 560 nM. For the same compound, the IC50 [8] was 31.8 nM, the inhibition [9] was 56% and the inhibition [10] was 98%.
`CC1C/C(=C\c2ccc3c(c2)CCO3)C(=O)O1` (configuration not stated) showed an inhibition [11] of 8%, an inhibition [12] of 73% and an inhibition [13] of 84%. The inhibition [14] was 75%.
